# Laboratory results taken from ChEMBL document CHEMBL3091412, “Discovery of an irreversible HCV NS5B polymerase inhibitor” (Bioorg Med Chem Lett, 2013).
# How the values were obtained:
# [1] = tested on: Hepatitis C virus; assay: Antiviral activity against HCV Con1 in eplicon cells after 3 days by RT-PCR analysis; format: functional, organism-based, Hepacivirus hominis; conditions: isolate Con1, 72 h
# In short: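 HCV 1b-Con1 replicon cells seeded at 5000 cells/well one day before treatment; inhibitor in DMSO added as 10 serial twofold dilutions in duplicate (final 0.5% DMSO, 5% FBS). Harvested 3 days post dosing; replicon RNA quantified by real-time RT-PCR (Taqman), GAPDH RNA as endogenous control; EC50 calculated.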
# [2] = Irreversible inhibition of HCV1b NS5B delta21 polymerase by radiolabeled nucleotide incorporation assay; set-up: species or system Hepatitis C virus subtype 1b
SMILES,EC50 [1],IC50 [2]
Cc1cc2c(-c3ccc[nH]c3=O)c(C(=O)O)n(Cc3c(Cl)nc4ccccc4c3Cl)c2cc1F,> 1000 nM,60 nM
Cc1cc2c(-c3ccc[nH]c3=O)c(C(=O)O)n(Cc3ccc(Cl)nc3)c2cc1F,> 1000 nM,9 nM
Cc1cc2c(-c3ccc[nH]c3=O)c(C(=O)O)n(Cc3cc4ccc(F)cc4nc3Cl)c2cc1F,20 nM,20 nM
